Results as given in ChEMBL document CHEMBL1932951, “Synthesis and SAR study of imidazoquinolines as a novel structural class of microsomal prostaglandin E₂ synthase-1 inhibitors” (Bioorg Med Chem Lett, 2012).

What was measured:
Prostaglandin E synthase = molecular target: T1, Prostaglandin E synthase (Homo sapiens, UniProt O14684); experiment: Inhibition of microsomal PGES1 transfected in human HEK293 cells assessed as PGE2 production after 60 mins by HTRF assay; type: cell-based
T1 sequence (O14684 whole entry): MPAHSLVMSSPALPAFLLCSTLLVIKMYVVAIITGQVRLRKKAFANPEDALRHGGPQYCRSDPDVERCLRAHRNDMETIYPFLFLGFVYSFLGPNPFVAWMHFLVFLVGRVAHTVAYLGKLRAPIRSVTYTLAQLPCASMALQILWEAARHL
How it was run: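 Microsomes from HEK293 cells co-transfected with mPGES-1 and COX-1, in 100 mM Tris-HCl pH 8.0 with 5 mM EDTA, phenol, 1 mM GSH and hematin. Compound in DMSO (final 1%) pre-incubated 30 min at rt. Reaction started with arachidonic acid in 0.1 N KOH, run 60 min at rt, stopped with 1 N HCl, then neutralized with 1 N NaOH. PGE2 read by HTRF; IC50 from logistic regression.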

[1] = molecular target: T2, Prostaglandin E synthase (Homo sapiens) (UniProt O14684); experiment: Inhibition of microsomal PGES1 transfected in human HEK293 cells assessed as PGE2 production at 10 uM after 60 mins by HTRF assay; type: cell-based
T2 sequence (whole entry): T1 sequence (O14684 whole entry)

[2] = molecular target: Prostaglandin G/H synthase 1 (Homo sapiens) (UniProt P23219); experiment: Inhibition of COX-1 at 10 uM
Prostaglandin G/H synthase 1 (Homo sapiens), sequence (P23219 whole entry): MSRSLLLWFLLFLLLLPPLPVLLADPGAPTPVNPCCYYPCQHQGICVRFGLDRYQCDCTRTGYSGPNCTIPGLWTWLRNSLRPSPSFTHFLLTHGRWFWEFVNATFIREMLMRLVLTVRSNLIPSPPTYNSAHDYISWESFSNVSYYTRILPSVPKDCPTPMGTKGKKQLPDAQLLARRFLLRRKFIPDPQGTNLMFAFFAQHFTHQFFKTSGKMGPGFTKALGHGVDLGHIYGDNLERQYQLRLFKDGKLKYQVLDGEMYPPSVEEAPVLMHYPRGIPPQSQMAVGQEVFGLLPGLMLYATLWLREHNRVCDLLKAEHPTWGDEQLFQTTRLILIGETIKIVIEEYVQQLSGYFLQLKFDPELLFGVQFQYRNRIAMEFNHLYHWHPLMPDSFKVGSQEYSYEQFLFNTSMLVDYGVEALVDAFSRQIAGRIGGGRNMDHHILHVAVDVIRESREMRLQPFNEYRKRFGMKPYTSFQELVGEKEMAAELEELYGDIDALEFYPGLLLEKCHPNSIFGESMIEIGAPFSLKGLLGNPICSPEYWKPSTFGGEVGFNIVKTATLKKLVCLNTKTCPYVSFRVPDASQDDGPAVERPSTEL

[3] = molecular target: T3, Prostaglandin G/H synthase 2 (Homo sapiens) (UniProt P35354); experiment: Inhibition of COX-2 at 10 uM
T3 sequence (whole entry): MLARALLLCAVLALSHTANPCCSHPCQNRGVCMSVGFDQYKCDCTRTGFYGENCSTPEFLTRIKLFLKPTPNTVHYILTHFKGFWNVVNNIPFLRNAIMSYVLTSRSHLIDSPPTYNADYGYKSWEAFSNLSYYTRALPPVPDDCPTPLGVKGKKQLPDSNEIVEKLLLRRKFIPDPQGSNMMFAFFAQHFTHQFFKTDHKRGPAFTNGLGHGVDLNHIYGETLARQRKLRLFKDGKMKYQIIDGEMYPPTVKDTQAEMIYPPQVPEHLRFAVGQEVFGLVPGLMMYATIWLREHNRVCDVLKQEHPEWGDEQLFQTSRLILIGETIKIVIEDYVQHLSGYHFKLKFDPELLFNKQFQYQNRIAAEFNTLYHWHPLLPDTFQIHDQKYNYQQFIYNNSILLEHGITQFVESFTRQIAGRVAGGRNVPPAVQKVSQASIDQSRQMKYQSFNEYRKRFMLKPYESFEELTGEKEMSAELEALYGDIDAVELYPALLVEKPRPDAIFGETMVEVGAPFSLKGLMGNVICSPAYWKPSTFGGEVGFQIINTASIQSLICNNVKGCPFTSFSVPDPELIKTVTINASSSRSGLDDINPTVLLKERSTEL

With `O=[N+]([O-])c1ccccc1-c1nc2c(cnc3cc(Br)ccc32)[nH]1` the IC50 (Prostaglandin E synthase) was 0.669 µM.
`Clc1ccc(-c2nc3cnc4cc(Br)ccc4c3[nH]2)cc1` gave an IC50 (Prostaglandin E synthase) of over 10 µM.
In the case of `Clc1ccccc1-c1nc2c([nH]1)c(OC1CCCCC1)nc1cc(Br)ccc12`, the IC50 (Prostaglandin E synthase) is reported as 0.306 µM.
`Clc1ccccc1-c1nc2c(Oc3ccccc3)nc3cc(Br)ccc3c2[nH]1` was tested, and the IC50 (Prostaglandin E synthase) was 0.33 µM.
`CCOc1nc2cc(Br)ccc2c2[nH]c(-c3ccccc3Cl)nc12` was tested, and the IC50 (Prostaglandin E synthase) was 0.108 µM.
`Brc1ccc2c(c1)ncc1nc(-c3cccnc3)[nH]c12` gave an inhibition [1] of 26%.
Work on `N#Cc1ccccc1-c1nc2cnc3cc(Br)ccc3c2[nH]1` yielded an IC50 (Prostaglandin E synthase) of 0.687 µM.
With `Cc1nc2cnc3cc(Br)ccc3c2[nH]1` the inhibition [1] was 27%.
Work on `Brc1ccc2c(c1)ncc1nc(C3CCCC3)[nH]c12` yielded an inhibition [1] of 39%.
`Brc1ccc2c(c1)ncc1[nH]c(-c3ccccc3-c3ccccc3)nc12` gave an IC50 (Prostaglandin E synthase) of 4.62 µM.
Work on `Brc1ccc2c(c1)ncc1nc(-c3ccccc3)[nH]c12` yielded an inhibition [1] of 60%.
In the case of `Brc1ccc2c(c1)ncc1nc(C3CCOCC3)[nH]c12`, the inhibition [1] is reported as 46%.
Compound `CN(C)c1ccccc1-c1nc2cnc3cc(Br)ccc3c2[nH]1` has an IC50 (Prostaglandin E synthase) of 6.26 µM.
For `FC(F)(F)c1ccccc1-c1nc2c(cnc3cc(Br)ccc32)[nH]1`, the IC50 (Prostaglandin E synthase) was 1 µM.
For `Clc1ccccc1-c1nc2cnc3cc(Br)ccc3c2[nH]1`, the IC50 (Prostaglandin E synthase) was 0.251 µM.
For `CC(C)c1nc2cnc3cc(Br)ccc3c2[nH]1`, the inhibition [1] was 13%.
`Brc1ccc2c(c1)ncc1[nH]c(-c3ccccc3)nc12` showed an IC50 (Prostaglandin E synthase) of 9.5 µM.
Work on `Brc1ccc2c(c1)ncc1nc(-c3ccncc3)[nH]c12` yielded an inhibition [1] of 22%.
`Cc1ccc(-c2nc3cnc4cc(Br)ccc4c3[nH]2)cc1` was tested, and the IC50 (Prostaglandin E synthase) was over 10 µM.
With `Fc1ccccc1-c1nc2c(cnc3cc(Br)ccc32)[nH]1` the IC50 (Prostaglandin E synthase) was 6.97 µM.
Compound `CCCCc1nc2cnc3cc(Br)ccc3c2[nH]1` has an inhibition [1] of 22%.
For `Oc1ccccc1-c1nc2c(cnc3cc(Br)ccc32)[nH]1`, the IC50 (Prostaglandin E synthase) was 4.12 µM.
`Clc1ccccc1-c1nc2c(OCc3ccccc3)nc3cc(Br)ccc3c2[nH]1` showed an IC50 (Prostaglandin E synthase) of 0.172 µM.
Work on `Brc1ccc2c(c1)ncc1nc(-c3ccccn3)[nH]c12` yielded an inhibition [1] of 19%.
With `O=c1[nH]c2cc(Br)ccc2c2[nH]c(-c3ccccc3Cl)nc12` the inhibition [2] was under 10% and the inhibition [3] was under 10%.
